In brackets after ≈: the same amount, converted by molar mass.
Experiments:
Candida albicans [1] = assay: Antifungal activity against Candida albicans after 48 hrs by two fold agar dilution method; format: functional
Summary of the method: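 Two-fold serial dilutions in DMSO were tested against C. albicans by agar dilution. Cultures were incubated for 48 h at 35 °C and growth was monitored. MIC was taken as the lowest concentration (highest dilution) that arrested fungal growth.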

Staphylococcus aureus [2] = assay: Antibacterial activity against methicillin-susceptible Staphylococcus aureus ATCC 35556 by broth dilution method; format: functional
Vero = assay: Cytotoxicity against african green monkey Vero cells after 72 hrs by MTT assay; format: cell-based; details: Chlorocebus sabaeus
Summary of the method: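 Vero cells were exposed to compounds for 72 h. Viability was measured by cellular conversion of MTT into formazan (non-radioactive proliferation assay), and the cytotoxic concentration was reported as IC50.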

Staphylococcus aureus [3] = assay: Ratio of ciprofloxacin MIC to compound MIC against Staphylococcus aureus ATCC 25923; format: functional
Bacillus spizizenii = assay: Antibacterial activity against Bacillus subtilis ATCC 6633 by two fold broth dilution method; format: functional
Klebsiella pneumoniae = assay: Antibacterial activity against Klebsiella pneumoniae by two fold broth dilution method; format: functional
Staphylococcus aureus [4] = assay: Antibacterial activity against Staphylococcus aureus ATCC 25923 by two fold broth dilution method; format: functional
Staphylococcus aureus [5] = assay: Antibacterial activity against methicillin-resistant Staphylococcus aureus ATCC 43866 by broth dilution method; format: functional
Staphylococcus aureus [6] = assay: Ratio of ciprofloxacin MIC to compound MIC against methicillin-susceptible Staphylococcus aureus ATCC 35556; format: functional
Escherichia coli = assay: Antibacterial activity against Escherichia coli ATCC 25922 by two fold broth dilution method; format: functional
Candida albicans [7] = assay: Ratio of ampotericin-B MIC to compound MIC against Candida albicans; format: functional
[8] = tested on: Mycobacterium tuberculosis; assay: Antitubercular activity against Mycobacterium tuberculosis H37Rv after 7 days by resazurin microtitre assay; format: functional; details: 168 h

SMILES	MIC (Candida albicans [1])	MIC (Staphylococcus aureus [2])	IC50 (Vero)	Ratio (Staphylococcus aureus [3])	MIC (Bacillus spizizenii)	MIC (Klebsiella pneumoniae)	MIC (Staphylococcus aureus [4])	MIC (Staphylococcus aureus [5])	Ratio (Staphylococcus aureus [6])	MIC (Escherichia coli)	Ratio (Candida albicans [7])	MIC [8]
COc1ccc(-c2nnc(-c3cc([N+](=O)[O-])cn3C)o2)cc1	1.56 µg/mL (≈ 5.2 µM)	0.39 µg/mL (≈ 1.3 µM)	281 µM	2	1.56 µg/mL (≈ 5.2 µM)	12.5 µg/mL (≈ 41.6 µM)	0.78 µg/mL (≈ 2.6 µM)	1.56 µg/mL (≈ 5.2 µM)	2	6.25 µg/mL (≈ 20.8 µM)	2	
Cn1cc([N+](=O)[O-])cc1-c1nnc(-c2ccns2)o1	1.56 µg/mL (≈ 5.63 µM)	0.39 µg/mL (≈ 1.41 µM)	320 µM	2	1.56 µg/mL (≈ 5.63 µM)	12.5 µg/mL (≈ 45.1 µM)	0.78 µg/mL (≈ 2.81 µM)	1.56 µg/mL (≈ 5.63 µM)	2	6.25 µg/mL (≈ 22.5 µM)	2	
Cc1ccc(-c2nnc(-c3cc([N+](=O)[O-])cn3C)o2)s1	1.56 µg/mL (≈ 5.37 µM)	1.56 µg/mL (≈ 5.37 µM)	98.3 µM	2	1.56 µg/mL (≈ 5.37 µM)	12.5 µg/mL (≈ 43.1 µM)	0.78 µg/mL (≈ 2.69 µM)	1.56 µg/mL (≈ 5.37 µM)		6.25 µg/mL (≈ 21.5 µM)	2	
Cn1cc([N+](=O)[O-])cc1-c1nnc(-c2cccc([N+](=O)[O-])c2O)o1	1.56 µg/mL (≈ 4.71 µM)	0.39 µg/mL (≈ 1.18 µM)	269 µM	2	1.56 µg/mL (≈ 4.71 µM)	12.5 µg/mL (≈ 37.7 µM)	0.78 µg/mL (≈ 2.35 µM)	1.56 µg/mL (≈ 4.71 µM)	2	3.12 µg/mL (≈ 9.43 µM)	2	
Cn1cc([N+](=O)[O-])cc1-c1nnc(Cc2ccc(F)c3ccccc23)o1	1.56 µg/mL (≈ 4.43 µM)	0.39 µg/mL (≈ 1.11 µM)	119 µM	2	1.56 µg/mL (≈ 4.43 µM)	12.5 µg/mL (≈ 35.5 µM)	0.78 µg/mL (≈ 2.21 µM)	1.56 µg/mL (≈ 4.43 µM)	2	6.25 µg/mL (≈ 17.7 µM)	2	
Cn1cc([N+](=O)[O-])cc1-c1nnc(-c2ccco2)o1	1.56 µg/mL (≈ 6 µM)	1.56 µg/mL (≈ 6 µM)	190 µM	2	1.56 µg/mL (≈ 6 µM)	50 µg/mL (≈ 192 µM)	0.78 µg/mL (≈ 3 µM)	1.56 µg/mL (≈ 6 µM)		3.12 µg/mL (≈ 12 µM)	2	60.2 µg/mL (≈ 231 µM)
Cn1cc([N+](=O)[O-])cc1-c1nnc(-c2cccs2)o1	1.56 µg/mL (≈ 5.65 µM)	1.56 µg/mL (≈ 5.65 µM)	521 µM	2	1.56 µg/mL (≈ 5.65 µM)	50 µg/mL (≈ 181 µM)	0.78 µg/mL (≈ 2.82 µM)	1.56 µg/mL (≈ 5.65 µM)		6.25 µg/mL (≈ 22.6 µM)	2	

— ChEMBL document CHEMBL3085642, “Synthesis and evaluation of novel 4-nitropyrrole-based 1,3,4-oxadiazole derivatives as antimicrobial and anti-tubercular agents” (Eur J Med Chem, 2013)
